Columns and labels:
[1] = system: Human alphaherpesvirus 2; assay: Antiviral activity against Herpes simplex virus 2 G infected in human HEL cells assessed as inhibition of virus-induced cytopathic effect; assay type: functional, cell-based; conditions: Human alphaherpesvirus 2, strain G
Outline: (§1)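 Confluent HEL fibroblast monolayers were inoculated in 96-well plates with 100 CCID50 of virus in the presence of serially varied compound concentrations. Cytopathicity was scored once untreated infected controls reached full CPE.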

[2] = Drug metabolism assessed as carboxypeptidase Y (unknown origin)-mediated metabolite 79 formation measured after 14 hrs by [31P]-NMR spectroscopic analysis; assay type: ADME; conditions: human
[3] = system: Human alphaherpesvirus 3; assay: Antiviral activity against thymidine kinase deficient Varicella-Zoster virus 07-1 infected in human HEL cells assessed as inhibition of virus-induced cytopathic effect; assay type: functional, cell-based; conditions: Human alphaherpesvirus 3, 07-1, HEL
Outline: (§2)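 Confluent HEL fibroblast cultures were inoculated with 20 PFU of VZV in the presence of varying compound concentrations. Plaque formation was recorded once untreated infected controls reached completion.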

[4] = system: Human betaherpesvirus 5; assay: Antiviral activity against human cytomegalovirus Davis infected in human HEL cells assessed as inhibition of virus-induced cytopathic effect; assay type: functional, cell-based; conditions: Human betaherpesvirus 5, Davis; outline: as §1
[5] = system: Human betaherpesvirus 5; assay: Antiviral activity against human cytomegalovirus AD-169 infected in human HEL cells assessed as inhibition of virus-induced cytopathic effect; assay type: functional, cell-based; conditions: Human betaherpesvirus 5, AD-169, HEL; outline: as §1
[6] = Cytotoxicity against human HEL cells assessed as alteration to cell morphology by microscopic analysis; assay type: cell-based
Outline: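 Minimal cytotoxic concentration is the compound concentration giving a microscopically visible alteration of HEL cell morphology, scored in the antiviral assay cultures.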

[7] = system: CCRF-CEM; assay: (§3) Cytostatic activity human CEM cells assessed as reduction in cell viability after 72 hrs by cell counting method; assay type: cell-based; conditions: ccrf-cem, 72 h
Outline: (§4)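 (5–7.5) × 10^? CEM cells per well were grown with compound for 72 h at 37 °C under humidified CO2. Cells were counted in a Coulter counter.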

[8] = system: Human alphaherpesvirus 3; assay: Antiviral activity against Varicella-Zoster virus OKA infected in human HEL cells assessed as inhibition of virus-induced cytopathic effect; assay type: functional, cell-based; conditions: Human alphaherpesvirus 3, strain Oka vaccine; outline: as §2
[9] = system: HEL; assay: Cytotoxicity against human HEL cells assessed as cell growth inhibition by cell counting method; assay type: cell-based
[10] = system: Human alphaherpesvirus 1; assay: Antiviral activity against Herpes simplex virus 1 KOS infected in human HEL cells assessed as inhibition of virus-induced cytopathic effect; assay type: functional, cell-based; conditions: Human alphaherpesvirus 1, KOS; outline: as §1
[11] = system: Human alphaherpesvirus 1; assay: Antiviral activity against ACV-resistant thymidine kinase deficient Herpes simplex virus 1 KOS infected in human HEL cells assessed as inhibition of virus-induced cytopathic effect; assay type: functional, cell-based; conditions: Human alphaherpesvirus 1, KOS; outline: as §1
[12] = system: Human immunodeficiency virus 1; assay: Antiviral activity against HIV1 X4LAI.04 infected in human MT4 cells assessed as decrease in viral replication by p24gag-based luminex assay; assay type: functional, cell-based; conditions: Human immunodeficiency virus 1, X4LAI.04, MT4
Outline: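 10^6 MT-4 cells were infected with HIV-1 X4LAI.04 (7 ng p24) for 2 h at 37 °C, then washed with PBS and resuspended. Compounds were added and cultures were kept 3 days at 37 °C. Supernatant p24 was measured by bead-based Luminex. Inhibition was calculated as (1 − p24 treated/p24 untreated) × 100, and EC50 was derived from it.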

[13] = system: MT4; assay: Cytotoxicity against human MT4 cells assessed as reduction in cell viability by cell counting method; assay type: cell-based
Outline: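 MT-4 cultures, untreated or treated, were assessed with an automated cell counter using propidium iodide staining to enumerate total and dead cells.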

[14] = Drug metabolism assessed as carboxypeptidase Y (unknown origin)-mediated metabolite 81 peak measured after 14 hrs by [31P]-NMR spectroscopic analysis; assay type: ADME; conditions: human
[15] = Drug metabolism assessed as carboxypeptidase Y (unknown origin)-mediated metabolite 81 formation measured after 2 hrs by [31P]-NMR spectroscopic analysis; assay type: ADME; conditions: human
[16] = Drug metabolism assessed as carboxypeptidase Y (unknown origin)-mediated metabolite 79 formation measured after 2 hrs by [31P]-NMR spectroscopic analysis; assay type: ADME; conditions: human
[17] = system: Human immunodeficiency virus 1; assay: Antiviral activity against HIV1 X4LAI.04 infected in human tonsillar tissues assessed as inhibition of virus-induced cytopathic effect by p24gag-based luminex assay; assay type: functional; conditions: Human immunodeficiency virus 1, X4LAI.04
Outline: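 Tonsillectomy tissue blocks of 2–3 mm³ were cultured on collagen sponge gels at the air–liquid interface, 27 blocks per donor per condition. Blocks were pretreated with compound overnight, infected with HIV-1 X4LAI.04 and cultured 12 days, with drug replenished at each medium change every 3 days. Medium p24 was measured by Luminex. Inhibition was calculated against untreated tissue, and EC50 was derived from it.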

[18] = Prodrug activation assessed as carboxypeptidase Y (unknown origin)-mediated 2-((4-(2-amino-6-chloro-9H-purin-9-yl)-2-(hydroxymethyl)butoxy)oxidophosphorylamino)propanoate formation measured after 8 hrs by [31P]-NMR spectroscopic analysis; conditions: human
[19] = Prodrug activation assessed as carboxypeptidase Y (unknown origin)-mediated 2-{5-[2-(2-Amino-6-chloro-purin-9-yl)-ethyl]-2-oxo-2lambda(5)-[1,3,2]dioxaphosphinan-2-ylamino}-propionic acid anion peak formation measured with in 1 hr by [31P]-NMR spectroscopic analysis; conditions: human
[20] = Prodrug activation assessed as carboxypeptidase Y (unknown origin)-mediated 2-((4-(2-amino-6-chloro-9H-purin-9-yl)-2-(hydroxymethyl)butoxy)oxidophosphorylamino)propanoate peak formation measured after […] by [31P]-NMR spectroscopic analysis; conditions: human
[21] = Prodrug activation assessed as carboxypeptidase Y (unknown origin)-mediated 2-((4-(2-amino-6-chloro-9H-purin-9-yl)-2-(hydroxymethyl)butoxy)oxidophosphorylamino)propanoate formation by mass spectroscopic analysis; conditions: human
[22] = Drug metabolism assessed as carboxypeptidase Y (unknown origin)-mediated metabolite 81 formation measured after 24 hrs by [31P]-NMR spectroscopic analysis; assay type: ADME; conditions: human
[23] = Drug metabolism assessed as carboxypeptidase Y (unknown origin)-mediated metabolite 81 peak measured with in 1 hr by [31P]-NMR spectroscopic analysis; assay type: ADME; conditions: human
[24] = Selectivity index, ratio of IC50 for human MT4 cells to EC50 for HIV1 X4LAI.04; assay type: toxicity; conditions: read-out: Ratio IC50/EC50
[25] = Drug metabolism assessed as carboxypeptidase Y (unknown origin)-mediated metabolite 79 formation measured after 15 mins by [31P]-NMR spectroscopic analysis; assay type: ADME; conditions: human
[26] = Drug metabolism assessed as carboxypeptidase Y (unknown origin)-mediated metabolite 81 peak measured after 15 mins by [31P]-NMR spectroscopic analysis; assay type: ADME; conditions: human
[27] = Drug metabolism assessed as carboxypeptidase Y (unknown origin)-mediated metabolite 81 peak formation measured with in 30 mins by [31P]-NMR spectroscopic analysis; assay type: ADME; conditions: human, 0.5 h
[28] = as §3; assay type: cell-based, CCRF-CEM; conditions: CEM cells (CCRF-CEM); outline: as §4

| SMILES | EC50 [1] [µM] | EC50 [3] [µM] | EC50 [4] [µM] | EC50 [5] [µM] | MCC [6] [µM] | CC50 [7] [µM] | EC50 [8] [µM] | CC50 [9] [µM] | EC50 [10] [µM] | EC50 [11] [µM] | EC50 [12] [µM] | IC50 [13] [µM] | EC50 [17] [µM] | also measured |
| --- | --- | --- | --- | --- | --- | --- | --- | --- | --- | --- | --- | --- | --- | --- |
| CCCOC(=O)[C@H](C)NP(=O)(OCC(CCn1cnc2c(OC)nc(N)nc21)COP(=O)(N[C@@H](C)C(=O)OCCC)Oc1cccc2ccccc12)Oc1cccc2ccccc12 (stereo partly drawn) | > 100 | 8.1 | 40 | 32 | 50 to 100 | 6.8 | 6.1 | 4.9 | > 100 | > 100 | 9.7 | 20 | – | Drug metabolism [2]: Metabolite_Detected; Drug metabolism [14]: Metabolite_Detected |
| CCCOC(=O)[C@H](C)NP(=O)(OCC(CO)CCn1cnc2c(OC)nc(N)nc21)Oc1cccc2ccccc12 (stereo partly drawn) | 15 | 9.1 | 50 | 32 | 50 to 100 | 17 | 3.7 | 14.4 | 14 | ≥ 20 | 11 | 13 | – | Drug metabolism [15]: Metabolite_Detected; Drug metabolism [16]: Metabolite_Detected |
| C[C@H](NP1(=O)OCC(OCn2cnc3c(Cl)nc(N)nc32)CO1)C(=O)OCc1ccccc1 (stereo partly drawn) | > 100 | – | – | – | > 100 | 165 | – | – | > 100 | > 100 | 85 | 150 | 9 | Drug metabolism [18]: Metabolite_Detected; Drug metabolism [19]: Metabolite_Detected; Drug metabolism [20]: Metabolite_Detected; Drug metabolism [21]: Metabolite_Detected |
| CC(C)OC(=O)[C@H](C)NP(=O)(OCC(CO)OCn1cnc2c(=O)[nH]c(N)nc21)Oc1cccc2ccccc12 (stereo partly drawn) | 3 | ≥ 10.8 | 6.8 | > 50 | > 100 | 35 | ≥ 23.5 | > 50 | 2 | ≥ 75 | 40 | 150 | – | Drug metabolism [22]: Metabolite_Notdetected; Drug metabolism [23]: Metabolite_Detected |
| COc1nc(N)nc2c1ncn2CCC(CO)COP(=O)(N[C@@H](C)C(=O)OCc1ccccc1)Oc1ccccc1 (stereo partly drawn) | 29 | 22.2 | 7.9 | 31.6 | 50 to 100 | 32 | 17.1 | ≥ 83 | 39 | 39 | 1.1 | 23 | 0.9 | selectivity ratio [24]: 2.1 |
| C[C@H](NP(=O)(OCC(CO)CCn1cnc2c(=O)[nH]c(N)nc21)Oc1cccc2ccccc12)C(=O)OCc1ccccc1 (stereo partly drawn) | 79 | > 50 | > 50 | > 50 | 50 to 100 | 138 | 9.3 | > 100 | 73 | > 100 | 21 | 100 | – | Drug metabolism [25]: Metabolite_Detected; Drug metabolism [26]: Metabolite_Detected |
| C[C@H](NP(=O)(OCC(CO)CCn1cnc2c(Cl)nc(N)nc21)Oc1ccccc1)C(=O)OCc1ccccc1 (mixture of isomers) | > 100 | 42.9 | > 100 | > 100 | > 100 | 33 | 37.3 | 39 | > 100 | > 100 | 1 | 20 | 4 | Drug metabolism [27]: Metabolite_Detected |
| Nc1nc(O)c2ncn(COC(CO)CO)c2n1 [GANCICLOVIR] | 0.04 | – | – | – | 100 to 350 | – | – | 273 | – | – | > 50 | > 50 | 5 | CC50 at 72 h [28]: > 100 µM |
